Here are results for two molecules from publication PMC11157418 (Clinical and Translational Science, 2024).

For data set [1] the following is noted: cited from earlier work.
For data set [2], the system named is mice with TAA-induced liver injury / CCl4-induced liver fibrosis. The following applies: cited from earlier work.
Data set [3] has as its system human induced pluripotent stem (iPS) cell-derived hepatocytes. The data set can be described thus: MTT cytotoxicity assay. In kind it is cell-based. The following applies: ALY688 0.5 to 2000 nM, globular adiponectin 1 μg/mL; 4 and 24 h; Figure S1A. An outline of the steps:
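iPS cell-derived human hepatocytes were exposed to test compound at 0.5, 1, 100, 500, 1000, 1500 and 2000 nM, to globular adiponectin 1 μg/mL, or to H₂O₂ 500 μM for 4 and 24 h. Viability was quantified by MTT formazan per manufacturer. Experiments were repeated at least three times; mean ± SEM.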
(Tetrazolium assays rely on reduction of a dye to a coloured formazan, in cell work by metabolically active cells.)

The test system is the same in data set [4]. The data set can be described thus: LDH release cytotoxicity assay. The following applies: ALY688 0.5 to 2000 nM, globular adiponectin 1 μg/mL; 4 and 24 h; Figure S1B. In kind it is cell-based. An outline of the steps: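 iPS cell-derived human hepatocytes were exposed to test compound at 0.5, 1, 100, 500, 1000, 1500 and 2000 nM, to globular adiponectin 1 μg/mL, or to H₂O₂ 500 μM for 4 and 24 h. Cytotoxicity was quantified as LDH release by kit per manufacturer. Experiments were repeated at least three times; mean ± SEM.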
(Release of lactate dehydrogenase indicates damage to the cell membrane.)

A short description of data set [5]: Pharmacokinetic study after single s.c. injection. In kind it is in vivo, Sprague-Dawley rats. The following applies: male, Sprague-Dawley, rat, plasma, sc, 10 mg/kg. A digest of the protocol: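 Male adult Sprague–Dawley rats (two per cage, 22–24°C, 12-h light cycle) received a single s.c. dose of 10 mg/kg. Plasma peptide was measured by LC–MS/MS. PK parameters were computed with values below LLOQ set to zero.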

The test system of another data set is STAM mice. The data set can be described thus: STAM. The class given is in vivo, C57BL/6N mice. A digest of the protocol: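 Male C57BL/6N mice received 200 μg streptozotocin s.c. at 2 days after birth and were fed HFD (57 kcal% fat) from week 4 to week 9. From week 6 to week 9, mice received saline vehicle or test compound at 0.5 or 5 mg/kg/day, by daily s.c. injection or s.c. osmotic pump (0.25 μL/h); n=6/group. Read-outs were body weight during treatment, and terminal plasma ALT/AST (dry-chemistry analyser) and liver weight. Unpaired two-sided t-test.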

The subject of data set [6] is CDAHFD-fed mice. The data set can be described thus: Hepatic fibrosis in CDAHF mouse model. The class given is in vivo, C57BL/6N mice. The following applies: 30 mg/kg daily oral; Figure 3a-c.
The next data set has as its system liver of CDAHFD-fed mice. The data set can be described thus: Hepatic gene expression in CDAHF mouse model. In kind it is in vivo, C57BL/6N mice. The following applies: RT-qPCR, 30 mg/kg oral.
For data set [7], the system named is CDAHFD-fed mice. The data set can be described thus: CDAHF diet-induced mouse model of MASH. In kind it is in vivo, C57BL/6N mice. The following applies: 30 mg/kg/day oral dosing; Figure 2c-g. An outline of the steps:
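Male C57BL/6N mice, 8 weeks old, fed a choline-deficient, low-methionine high-fat diet (60 kcal% fat) for 12 weeks. From week 3, obeticholic acid 30 mg/kg was given daily by oral gavage in 0.5% CMC/0.01% Tween-80 for 9 weeks. Vehicle-treated chow-fed mice served as negative controls (n=10/group). End-of-treatment read-outs were serum ALT/AST by commercial kits, liver weight, hepatic TG and H&E NAS scoring.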

Where [8] appears, read: continuous infusion, high dose 5 mg/kg/day, vs control mice.

Where a SMILES comes first, the peptide text is derived from it. [ ]: non-standard residue; d: D form. Nva = CCC[C@H](N)C(=O)O

The half-life is the time needed for the level to fall by half in the phase considered. With `CCC[C@H](NC(=O)[C@@H]1CCCN1C(=O)[C@@H](NC(=O)[C@H](N)CC(N)=O)[C@@H](C)CC)C(=O)N[C@@H](CC(C)C)C(=O)N[C@@H](Cc1ccc(O)cc1)C(=O)N[C@H](CO)C(=O)N[C@@H](Cc1ccccc1)C(=O)N[C@@H](C)C(=O)N[C@H](CO)C(N)=O` [ALY688] (H-[dN]IP[Nva]LY[dS]FA[dS]-NH2; N-terminus and C-terminus assumed), in data set [1], the “Stability in mouse plasma” value is “good stability”. The “Effect against TAA-induced liver injury and CCl4-induced liver fibrosis” value in data set [2] is “liver protective effects”. The “Cytotoxicity, MTT assay” value in [3] is listed as “No toxicity”. For the same molecule, the “Cytotoxicity, LDH release assay” value in data set [4] is reported as “No toxicity”. Besides, the half-life in data set [5] is 27 min. Besides, in the data set on STAM mice (0.5 or 5 mg/kg/day, daily s.c. or osmotic pump, Figure 1b), the “Body weight during the treatment period” value was “did not induce change in body weight”. Besides, in the data set with STAM mice (setting [8]), the “Serum ALT level” value is recorded as “slightly lower levels of ALT without statistical significance” and the “Serum AST level” value is “significantly reduced”. In the data set on STAM mice (daily s.c. injection, 0.5 or 5 mg/kg/day, vs vehicle), the “Serum ALT and AST levels” value was “did not affect”.
As for `CC[C@H]1[C@@H](O)[C@@H]2[C@H](CC[C@]3(C)[C@@H]([C@H](C)CCC(=O)O)CC[C@@H]23)[C@@]2(C)CC[C@@H](O)C[C@@H]12` [OCA, obeticholic acid], the “Hepatic fibrosis by histological examination” value with CDAHFD-fed mice [6] is recorded as “protective effects against hepatic fibrosis”. Moreover, the “Hepatic expression of fatty acid oxidation genes (Acot1, Acox1, Cyp4a12)” value in the data set with liver of CDAHFD-fed mice (Figure 4e) was “restored”. Besides, in the data set with liver of CDAHFD-fed mice (Figure 4f), the “Hepatic expression of fibrosis-related genes (Tgfβ, Col1a1, Timp1)” value was “appeared to reduce the expression of most of these fibrotic genes, although without statistical significance”. Moreover, the “Expression of MASH-induced inflammatory genes” value in the data set with liver of CDAHFD-fed mice (Figure 4g) was “failed to reverse”. Also, the “Effect on alleviating MASH” value in the data set with CDAHFD-fed mice [7] is recorded as “did not show beneficial effects”.
